Calls of active or inactive are those of the source. The rule behind the calls is not given here. Non-standard residues stand in square brackets, D forms with d. Residues, ends and D or L forms follow the SMILES beside them. hPhe = N[C@@H](CCc1ccccc1)C(=O)O
Key:
Splenocyte [1] = experiment: Immunosuppressive activity against sheep erythrocytes-induced humoral immune response in CBA mouse splenocyte assessed as inhibition antibody forming cells at 100 ug/ml after 4 days; format: functional; design: scale not given: the % may be the effect or the level left
How it was run: (§1)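 Donor CBA mice (12-week-old, both sexes) sensitized with 0.2 ml of 1% SRBC suspension; spleens harvested four days later, erythrocytes lysed with 0.83% ammonium chloride. Splenocytes (5 ×10⁶/ml/well) cultured with SRBC (0.1 ml of 0.005% suspension) plus peptides (DMSO, then medium). After four days, antibody-forming cells counted; mean AFC numbers from quadruplicate wells ± SE.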

T-cell = experiment: Immunosuppressive effect on CBA mouse T cells assessed as inhibition of mitogen-induced proliferation at 100 ug/ml after 3 days by MTT assay; format: functional, cell-based
B = experiment: Immunosuppressive effect on CBA mouse B cells assessed as inhibition of mitogen-induced proliferation after 3 days by MTT assay; format: functional, cell-based
[2] = Toxicity in mouse WEHI164 clone 13 cells at 100 ug/ml after 24 hrs by MTT assay; conditions: wehi-164, 24 h
How it was run: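 WEHI 164.13 cells exposed 24 h to peptides (DMSO then culture medium) or DMSO control solutions. Viability measured by MTT colorimetric method and expressed as percentage of OD relative to matching solvent dilutions (taken as 100%). Student's t-test for statistics.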

Splenocyte [3] = experiment: Immunosuppressive activity against sheep erythrocytes-induced humoral immune response in CBA mouse splenocyte assessed as inhibition antibody forming cells after 4 days; format: functional, cell-based; how it was run: as §1

Compound: CC[C@H](C)[C@@H]1NC(=O)[C@H](CC(C)C)NC(=O)[C@H](Cc2ccccc2)NC(=O)[C@H](CCc2ccccc2)NC(=O)[C@@H]2CCCN2C(=O)[C@@H]2CCCN2C(=O)[C@H](C(C)C)NC(=O)[C@H](CC(C)C)NC(=O)[C@H]([C@@H](C)CC)NC1=O (cyclo(FLIILVPP[hPhe]))
- Activity (Splenocyte [1]): 94.5%
- Activity (T-cell): Active

Compound: CC[C@H](C)[C@@H]1NC(=O)[C@H](CC(C)C)NC(=O)[C@H](CCc2ccccc2)NC(=O)[C@H](Cc2ccccc2)NC(=O)[C@@H]2CCCN2C(=O)[C@@H]2CCCN2C(=O)[C@H](C(C)C)NC(=O)[C@H](CC(C)C)NC(=O)[C@H]([C@@H](C)CC)NC1=O (cyclo(F[hPhe]LIILVPP))
- Activity (Splenocyte [1]): 92%
- Activity (B): Active
- Activity [2]: 47.19%

Compound: CC[C@H](C)[C@@H]1NC(=O)[C@H](CC(C)C)NC(=O)[C@H](CCc2ccccc2)NC(=O)[C@H](CCc2ccccc2)NC(=O)[C@@H]2CCCN2C(=O)[C@@H]2CCCN2C(=O)[C@H](C(C)C)NC(=O)[C@H](CC(C)C)NC(=O)[C@H]([C@@H](C)CC)NC1=O (cyclo(IILVPP[hPhe][hPhe]L))
- Activity (Splenocyte [3]): Active
- Activity (B): Active
